Reference: ChEMBL document CHEMBL3739331, “Synthesis and Bioactivities of Kanamycin B-Derived Cationic Amphiphiles” (J Med Chem, 2015)
Values after ≈ are worked out from the molar mass of the structure shown. Active and inactive are the calls of the source. No cut-off for these calls is given here.

Key:
Listeria monocytogenes [1] = assay: Resistance index, ratio of MIC for Listeria monocytogenes ATCC 19115 after 6-passage to MIC for Listeria monocytogenes ATCC 19115 by microdilution method; type: functional
In short: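 Cells grown at subinhibitory concentration (1/2 MIC) seed each next round. The index compares the MIC at a later passage with the starting MIC.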

Candida albicans [2] = assay: Antifungal activity against azole-resistant Candida albicans ATCC 64124 assessed as cell membrane permeabilization at 62.5 ug/ml after 1 hr by propidium iodide-staining based fluorescence microscopic analysis (reference value: <2%); type: functional
[3] = Hemolytic activity against mouse RBC at 100 to 500 ug/ml after 60 mins; type: ADME, cell-based; conditions: erythrocyte, 1 h
A549 = assay: Cytotoxicity against human A549 cells after 24 hrs by resazurin assay; type: cell-based; conditions: human, a549, 24 h
[4] = Cytotoxicity against human BEAS2B cells after 24 hrs by resazurin assay; type: cell-based, BEAS-2B; conditions: human, beas-2b
Klebsiella pneumoniae = assay: Antibacterial activity against Klebsiella pneumoniae ATCC 27736 by microdilution method; type: functional
In short: (§1)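 Broth microdilution MIC against the named bacterial strain, reported in μg/mL; each determination run at least in duplicate.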

Bacillus subtilis = assay: Antibacterial activity against Bacillus subtilis 168 by microdilution method; type: functional; conditions: subsp. subtilis str. 168; in short: as §1
Listeria monocytogenes [5] = assay: Antibacterial activity against Listeria monocytogenes ATCC 19115 by microdilution method; type: functional; in short: as §1
Staphylococcus aureus [6] = assay: Antibacterial activity against methicillin-resistant Staphylococcus aureus by microdilution method; type: functional
In short: (§2)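 Broth microdilution MIC, in μg/mL, against a panel of Gram-positive and Gram-negative strains. Run at least in duplicate.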

[7] = test system: Mycolicibacterium smegmatis; assay: Antibacterial activity against Mycobacterium smegmatis MC2 155 by microdilution method; type: functional; conditions: str. MC2 155; in short: as §2
Staphylococcus aureus [8] = assay: Antibacterial activity against Staphylococcus aureus ATCC 29213 by microdilution method; type: functional; in short: as §1
Staphylococcus aureus [9] = assay: Antibacterial activity against Staphylococcus aureus NRS382 (USA 100) by microdilution method; type: functional; in short: as §1
Staphylococcus aureus [10] = assay: Antibacterial activity against Staphylococcus aureus NRS383 (USA 200) by microdilution method; type: functional; in short: as §1
Staphylococcus aureus [11] = assay: Antibacterial activity against Staphylococcus aureus NRS385 (USA 300) by microdilution method; type: functional; in short: as §2
Staphylococcus aureus [12] = assay: Antibacterial activity against Staphylococcus aureus NRS22 (USA 600) by microdilution method; type: functional; in short: as §1
[13] = test system: Staphylococcus epidermidis; assay: Antibacterial activity against Staphylococcus epidermidis ATCC 12228 by microdilution method; type: functional; in short: as §1
Enterococcus = assay: Antibacterial activity against vancomycin-resistant Enterococcus by microdilution method; type: functional; in short: as §2
Acinetobacter baumannii = assay: Antibacterial activity against Acinetobacter baumannii ATCC 19606 by microdilution method; type: functional; in short: as §1
Enterobacter cloacae = assay: Antibacterial activity against Enterobacter cloacae ATCC 13047 by microdilution method; type: functional; in short: as §1
Escherichia coli = assay: Antibacterial activity against Escherichia coli MC1061 by microdilution method; type: functional; in short: as §2
Pseudomonas aeruginosa = assay: Antibacterial activity against Pseudomonas aeruginosa ATCC 27853 by microdilution method; type: functional; in short: as §1
Salmonella enterica = assay: Antibacterial activity against Salmonella enterica ATCC 14028 by microdilution method; type: functional; in short: as §1
[14] = Activity of AAC(3)-4 (unknown origin) assessed as compound conversion to monoacetylated product incubated for 20 hrs by TLC analysis
[15] = test system: Mycobacterium tuberculosis; assay: Activity of Mycobacterium tuberculosis AAC(2')-1c assessed as compound conversion to monoacetylated product incubated for 20 hrs by TLC analysis
Serratia marcescens = assay: Activity of Serratia marcescens AAC(6')-2d assessed as compound conversion to monoacetylated product incubated for 20 hrs by TLC analysis
[16] = Activity of Mycobacterium tuberculosis AAC(2')-1c/AAC(3)-4 (unknown origin) assessed as compound conversion to 3'-acetylated product incubated for 20 hrs by TLC analysis
[17] = Activity of Mycobacterium tuberculosis AAC(2')-1c/Serratia marcescens AAC(6')-2d assessed as compound conversion to 6'-monoacetylated product incubated for 20 hrs by TLC analysis
[18] = Activity of AAC(3)-4 (unknown origin)/Serratia marcescens AAC(6')-2d assessed as compound conversion to 3'-acetylated product incubated for 20 hrs by TLC analysis
[19] = Activity of Mycobacterium tuberculosis […]/AAC(3)-4 (unknown origin)/Serratia marcescens AAC(6')-2d (unknown origin) assessed as compound conversion to diacetylated adduct incubated for 20 hrs by TLC analysis
Candida albicans [20] = assay: Antifungal activity against azole-resistant Candida albicans ATCC 10231 after 48 hrs by microbroth dilution method; type: functional; conditions: ATCC 10231, 48 h
In short: (§3)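 Yeast MIC by broth microdilution, run in duplicate. The aminoglycoside compounds are read as MIC-0 (complete inhibition). Azoles are read as MIC-2 (50% inhibition).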

Candida albicans [21] = assay: Antifungal activity against azole-resistant Candida albicans ATCC 64124 after 48 hrs by microbroth dilution method; type: functional; conditions: ATCC 64124, 48 h; in short: as §3
Candida albicans [22] = assay: Antifungal activity against azole-susceptible Candida albicans ATCC MYA-2876 after 48 hrs by microbroth dilution method; type: functional; conditions: ATCC MYA-2876, 48 h; in short: as §3
Candida albicans [23] = assay: Antifungal activity against azole-resistant Candida albicans ATCC 90819 after 48 hrs by microbroth dilution method; type: functional; conditions: ATCC 90819, 48 h; in short: as §3
Candida albicans [24] = assay: Antifungal activity against azole-susceptible Candida albicans ATCC MYA-2310 after 48 hrs by microbroth dilution method; type: functional; conditions: ATCC MYA-2310, 48 h; in short: as §3
Candida albicans [25] = assay: Antifungal activity against azole-resistant Candida albicans MYA-1237 after 48 hrs by microbroth dilution method; type: functional; conditions: MYA-1237, 48 h; in short: as §3
Candida albicans [26] = assay: Antifungal activity against azole-resistant Candida albicans MYA-1003 after 48 hrs by microbroth dilution method; type: functional; conditions: MYA-1003, 48 h; in short: as §3
Aspergillus nidulans = assay: Antifungal activity against Aspergillus nidulans ATCC 38163 after 48 hrs by microbroth dilution method; type: functional; conditions: ATCC 38163, 48 h
In short: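 Filamentous fungus MIC by broth microdilution, run in duplicate. All compounds are read as MIC-0 (complete inhibition).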

Candida albicans [27] = assay: (§4) Antifungal activity against azole-resistant Candida albicans ATCC 10231 after 48 hrs in presence of (2R,3S,4R,5R,6R)-5-amino-2-(aminomethyl)-6-((1R,2S,3S,4R,6S)-4,6-diamino-3-((2S,3R,4S,5S,6S)-4-amino-6-(dodecylthiomethyl)-3,5-dihydroxytetrahydro-2H-pyran-2-yloxy)-2-hydroxycyclohexyloxy)tetrahydro-2H-pyran-3,4-diol by checkerboard microdilution assay; type: functional; conditions: ATCC 10231, 48 h
In short: (§5)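 Checkerboard combinations of the aminoglycoside amphiphile with posaconazole against yeast strains, run in duplicate. Each agent's MIC is taken alone and in combination. The fractional inhibitory concentration index (FICI) is calculated to classify the interaction.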

Candida albicans [28] = assay: as §4, with “64124” for “10231”; type: functional; conditions: ATCC 64124, 48 h; in short: as §5
Candida albicans [29] = assay: as §4, with “azole-susceptible” for “azole-resistant”, “MYA-2876” for “10231”; type: functional; conditions: ATCC MYA-2876, 48 h; in short: as §5
Candida albicans [30] = assay: as §4, with “90819” for “10231”; type: functional; conditions: ATCC 90819, 48 h; in short: as §5
Candida albicans [31] = assay: as §4, with “azole-susceptible” for “azole-resistant”, “MYA-2310” for “10231”; type: functional; conditions: ATCC MYA-2310, 48 h; in short: as §5
Candida albicans [32] = assay: as §4, with “MYA-1237” for “ATCC 10231”; type: functional; conditions: MYA-1237, 48 h; in short: as §5
Candida albicans [33] = assay: as §4, with “MYA-1003” for “ATCC 10231”; type: functional; conditions: MYA-1003, 48 h; in short: as §5
Candida albicans [34] = assay: as §4, with “10231 assessed as fractional inhibition” for “10231”; type: functional; conditions: ATCC 10231, 48 h; in short: as §5
Candida albicans [35] = assay: as §4, with “64124 assessed as fractional inhibition” for “10231”; type: functional; conditions: ATCC 64124, 48 h; in short: as §5
Candida albicans [36] = assay: as §4, with “azole-susceptible” for “azole-resistant”, “MYA-2876 assessed as fractional inhibition” for “10231”; type: functional; conditions: ATCC MYA-2876, 48 h; in short: as §5
Candida albicans [37] = assay: as §4, with “90819 assessed as fractional inhibition” for “10231”; type: functional; conditions: ATCC 90819, 48 h; in short: as §5
Candida albicans [38] = assay: as §4, with “azole-susceptible” for “azole-resistant”, “MYA-2310 assessed as fractional inhibition” for “10231”; type: functional; conditions: ATCC MYA-2310, 48 h; in short: as §5
Candida albicans [39] = assay: as §4, with “MYA-1237 assessed as fractional inhibition” for “ATCC 10231”; type: functional; conditions: MYA-1237, 48 h; in short: as §5
Candida albicans [40] = assay: as §4, with “MYA-1003 assessed as fractional inhibition” for “ATCC 10231”; type: functional; conditions: MYA-1003, 48 h; in short: as §5

NC[C@H]1O[C@H](O[C@H]2[C@H](O)[C@@H](O[C@H]3O[C@H](CO)[C@@H](O)[C@H](N)[C@H]3O)[C@H](N)C[C@@H]2N)[C@H](N)[C@@H](O)[C@@H]1O [BEKANAMYCIN]
Ratio (Listeria monocytogenes [1]): 4 | Activity (Candida albicans [2]): 5% | Activity [3]: Non-toxic | Activity (A549): Non-toxic | Activity [4]: Non-toxic | MIC (Klebsiella pneumoniae): 4 µg/mL (≈ 8.27 µM) | MIC (Bacillus subtilis): 4 µg/mL (≈ 8.27 µM) | MIC (Listeria monocytogenes [5]): ≤ 0.25 µg/mL | MIC (Staphylococcus aureus [6]): > 128 µg/mL | MIC [7]: ≤ 0.25 µg/mL | MIC (Staphylococcus aureus [8]): ≤ 0.25 µg/mL | MIC (Staphylococcus aureus [9]): > 128 µg/mL | MIC (Staphylococcus aureus [10]): 128 µg/mL (≈ 265 µM) | MIC (Staphylococcus aureus [11]): 32 µg/mL (≈ 66.2 µM) | MIC (Staphylococcus aureus [12]): 32 µg/mL (≈ 66.2 µM) | MIC [13]: 0.5 µg/mL (≈ 1.03 µM) | MIC (Enterococcus): > 128 µg/mL | MIC (Acinetobacter baumannii): 4 µg/mL (≈ 8.27 µM) | MIC (Enterobacter cloacae): 0.5 µg/mL (≈ 1.03 µM) | MIC (Escherichia coli): 2 µg/mL (≈ 4.14 µM) | MIC (Pseudomonas aeruginosa): 16 µg/mL (≈ 33.1 µM) | MIC (Salmonella enterica): 2 µg/mL (≈ 4.14 µM) | Activity [14]: Active | Activity [15]: Active | Activity (Serratia marcescens): Active | Activity [16]: inactive | Activity [17]: inactive | Activity [18]: inactive | Activity [19]: Active | MIC (Candida albicans [20]): > 125 µg/mL | MIC (Candida albicans [21]): > 125 µg/mL | MIC (Candida albicans [22]): > 125 µg/mL | MIC (Candida albicans [23]): > 125 µg/mL | MIC (Candida albicans [24]): > 125 µg/mL | MIC (Candida albicans [25]): > 125 µg/mL | MIC (Candida albicans [26]): > 125 µg/mL | MIC (Aspergillus nidulans): > 125 µg/mL

CC[C@@H]([C@H](C)O)n1ncn(-c2ccc(N3CCN(c4ccc(OC[C@@H]5CO[C@@](Cn6cncn6)(c6ccc(F)cc6F)C5)cc4)CC3)cc2)c1=O [POSACONAZOLE]
MIC (Candida albicans [27]): 0.06 µg/mL | MIC (Candida albicans [28]): 0.78 µg/mL | MIC (Candida albicans [29]): 0.78 µg/mL | MIC (Candida albicans [30]): 0.78 µg/mL | MIC (Candida albicans [31]): 0.39 µg/mL | MIC (Candida albicans [32]): 0.78 µg/mL | MIC (Candida albicans [33]): 0.78 µg/mL | MIC (Candida albicans [34]): 0.06 µg/mL | MIC (Candida albicans [35]): 1.56 µg/mL | MIC (Candida albicans [36]): 1.56 µg/mL | MIC (Candida albicans [37]): 0.78 µg/mL | MIC (Candida albicans [38]): 1.56 µg/mL | MIC (Candida albicans [39]): 0.78 µg/mL | MIC (Candida albicans [40]): 1.56 µg/mL | MIC50 (Candida albicans [20]): 0.5 µg/mL (≈ 0.713 µM) | MIC50 (Candida albicans [21]): > 62.5 µg/mL | MIC50 (Candida albicans [22]): 7.8 µg/mL (≈ 11.1 µM) | MIC50 (Candida albicans [23]): 31.2 µg/mL (≈ 44.5 µM) | MIC50 (Candida albicans [25]): 15.6 µg/mL (≈ 22.3 µM) | MIC50 (Candida albicans [26]): 15.6 µg/mL (≈ 22.3 µM) | MIC (Aspergillus nidulans): ≤ 1.95 µg/mL
